# Where no end group is shown, it is not given here. Me2 = dimethyl on the lysine side-chain amine
# What was measured:
# [1] = tested on: p53K382me2 in U2OS cells; assay: Immunoblot of immunoprecipitated p53: anti-p53K382me2 reactivity; assay type: cell-based, human
# In short: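 Sub-confluent U2OS cells were grown in DMEM with 10% FBS and left untreated or given doxorubicin for 4 h. TSA (400 nM) was given for 1 h, in combined treatment added 3 h after doxorubicin. Cells were lysed in Tris pH 7.4/NaCl/Triton buffer with inhibitors. p53 was pulled down from 1 mg protein on DO-1 agarose overnight at 4 °C and eluted non-reducing at 70 °C. Blots were probed overnight at 4 °C with anti-K382me2 and a light-chain-specific secondary.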
# [2] = tested on: p300/CBP at p53 target regions; assay: p300 ChIP-seq enrichment at p53 target regions; assay type: cell-based; settings: meta-analysis of public ChIP-seq data, mouse ES cells
# [3] = tested on: GST 53BP1-TTD; assay: Biotinylated p53 peptide microarray binding of GST-tagged 53BP1 TTD; settings: biotinylated p53 peptides; four replicate array binding experiments
# In short: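 Biotinylated p53 C-terminal peptides (residues 366–390) printed on streptavidin-coated glass slides, then probed with GST-tagged 53BP1 TTD. Binding is shown as normalized mean intensity on a 0 (undetectable) to 1 (strong) scale from four replicate array experiments. Agreement between duplicate arrays was assessed by linear regression correlation.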
# [4] = tested on: anti-p53K382me2 antibodies; assay: Dot-blot reactivity of anti-p53K382me2 antibody toward p53 peptides; assay type: binding, rabbit; settings: relative to p53K381acK382me2 peptide, residues 377–386
# [5] = target: 53BP1 TTD, wild type (Homo sapiens, UniProt Q12888); assay: NMR binding to 53BP1 TTD; settings: 15N-labeled TTD, peptide titrated in
# 53BP1 TTD, wild type, sequence (Q12888 1484-1603 limits assumed): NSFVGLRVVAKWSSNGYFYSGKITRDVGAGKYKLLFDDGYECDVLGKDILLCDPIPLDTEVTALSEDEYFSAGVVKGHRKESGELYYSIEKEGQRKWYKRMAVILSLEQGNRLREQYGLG
compound,measurement,setting,value
CC(/C=C/C(=O)NO)=C\[C@@H](C)C(=O)c1ccc(N(C)C)cc1 [TSA],p53K382me2 level under basal conditions (in words),"[1]; basal, with TSA 400 nM, 1 h",little p53K382me2 was present
COc1cccc2c1C(=O)c1c(O)c3c(c(O)c1C2=O)C[C@@](O)(C(=O)CO)C[C@@H]3O[C@H]1C[C@H](N)[C@H](O)[C@H](C)O1 [doxorubicin],p53K382me2 level in immunoprecipitated p53 (in words),"[1]; doxorubicin 4 h (5 µg/mL in legend, 0.5 µg/mL in method)",increased substantially
same,p300/CBP at p53 target regions (in words),[2],enrichment of p300/CBP
"p53K370me2: p53 CTD peptide dimethylated at K370 (SSHLK(Me2)SKKGQSTSRHKKLMFKTEGP; also: biotin label, position not given here)",GST-TTD binding in peptide microarray (in words),[3],more weakly
"p53K372me2: p53 CTD peptide dimethylated at K372 (SSHLKSK(Me2)KGQSTSRHKKLMFKTEGP; also: biotin label, position not given here)",GST-TTD binding in peptide microarray (in words),[3],more weakly
"p53K382me2: p53 peptide dimethylated at K382 (residues 377–386; biotinylated 366–390 for microarray) (SSHLKSKKGQSTSRHKK(Me2)LMFKTEGP; also: biotin label, position not given here)","anti-p53K382me2 antibody reactivity, fold weaker than with p53K381acK382me2 peptide",[4],16 fold
same,"chemical shift changes in 1H,15N HSQC spectra of TTD (in words)",[5],most significant changes in the K382me2-binding cage
"p53K382me2K386ac: biotinylated p53 CTD peptide with K382me2 and K386ac (SSHLKSKKGQSTSRHKK(Me2)LMFK(Ac)TEGP; also: biotin label, position not given here)",GST-TTD binding in peptide microarray (in words),[3],recognizes

# — paper PMC4317571 (Structure (London, England : 1993), 2015)
